# PGC1a acetyl inh = PGC1a acetylation modulation, inhibitor mode. U2OS PGC1a acetylation, AlphaScreen anti-acetyl-lysine; with virally co-expressed GCN5 acetyltransferase. inhibition, % at 15.6 µM. 350,000 tested, 0.17% active. AID 651687;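 active = every replicate shows inhibition of at least 40%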;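 note: 0% = neutral control wells and 100% = positive control wells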
# ERAP1 inh = blocks human ERAP1 aminopeptidase activity; inhibition, % at 10.7 µM; recombinant ERAP1, Leu-AMC fluorescence, 60 min; AID 652197; 340,000 tested, 0.15% active;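 active = mean replicate inhibition of at least 30%, or all replicates individually reaching that 30% level; inactive = mean below 30% and not every replicate reaching it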;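 note: 0% = neutral control wells and 100% = L-leucinethiol positive control wells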
# Ecoli rRNA inh = inhibitors of bacterial rRNA selective over humanized ribosomes; E. coli WT GFP vs humanized-ribosome RFP mutants, fluorescence, 24 h; hits give low values; DMSO median 0, no signal -100; GFP signal change (wild-type ribosome), % (test concentration not listed); 350,000 tested, 1.6% active; AID 720706;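 active = significant combined selectivity score with lowered wild-type GFP, culture density cut under 30%, mutant RFP and density less affected; inactive = any of these conditions unmet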
# Cneo AK release = causes C. neoformans cell lysis | adenylate kinase release luminescence, 4 h; normalised: neutral wells 0, clomiphene wells 100 | lysis activity, % at 15 µM | 360,000 tested, 0.2% active | AID 651654;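 active = mean lysis activity across replicates of at least 80%, whatever share of replicates individually reach that level; inactive = mean lysis activity below 80%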
#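 Test system: log-phase Cryptococcus neoformans yeast cells; Quantity: yeast cell density of 5 × 10^6 cells/mL; Buffer or medium: YPD; Doses: single compound concentration per well; Timing: 4 h at 37 °C static, read 1 h later; Measured by: AK luminescence; Read-out basis: lysis from increased AK signal; Control set: Clomiphene as positive control.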
# Env fusion inh = HIV envelope-mediated fusion inhibition | HeLa-JRFL Env/CEM21 cell fusion, luciferase | inhibition, % at 12.3 µM | 360,000 tested, 1.1% active;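 active = mean replicate inhibition score of at least 50 and every replicate individually at or above 50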;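 note: 0% = plate neutral controls and 100% = maraviroc near 300 nM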
# FGF22 binding = FGF22 (human) thermal shift binding. recombinant FGF22 thermal shift, SYPRO orange fluorescence; percent of sucrose octasulfate shift, DMSO zero. activity (Tm shift, normalised), % at 9.99 µM. 340,000 tested, 1.5% active. AID 651658;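 active = mean Tm shift, scaled 0 neutral to 100 positive control, at about 1.3% or above, every replicate too, limit read from the data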
# Target sequence (Q9HCT0 whole entry, looked up): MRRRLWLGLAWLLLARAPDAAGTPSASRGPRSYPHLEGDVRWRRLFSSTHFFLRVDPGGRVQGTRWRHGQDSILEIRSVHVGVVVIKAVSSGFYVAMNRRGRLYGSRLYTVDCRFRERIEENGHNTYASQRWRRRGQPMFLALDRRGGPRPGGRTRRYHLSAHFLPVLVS
# * hit, by the source's call; ? = inconclusive; / = no result shown; [ ] = remark or other dose. This is a sample that favours compounds with a hit; in the whole collection about 3.5% have one here.
SMILES,PGC1a acetyl inh,ERAP1 inh,Ecoli rRNA inh,Cneo AK release,Env fusion inh,FGF22 binding
COc1ccc2nc(-n3c(O)c(C4=c5ccccc5=NC4=O)[nH]c3=S)sc2c1,-1,1,-44*,5,2,0
O=C(Nc1ccccc1C(=O)O)c1cc(S(=O)(=O)Nc2ccccc2)ccc1Cl,-1,0,-12,3,10,2.8*
O=C(COC(=O)Cc1ccccc1F)NCc1ccc(Cl)cc1,-2,2,-2,0,0,0
COc1cccc(CNC(=S)Nc2cc(C)ccc2C)c1,15,-3,-26*,4,-1,1
CO[C@H]1CN(C)C(=O)c2ccc(NC(=O)Nc3ccc(Cl)c(Cl)c3)cc2OC[C@H](C)NC[C@H]1C,/,-1,-10,50,4[16.7 µM],0
Cc1ccc(C=NNc2nc3c([nH]2)c(=O)n(C)c(=O)n3C)cc1,0,6,2,0,/,44*
COc1cccc(OCCn2cc(C(=O)c3ccco3)c3ccccc32)c1,-31,/,/,-5,66*,/
COc1cc(S(=O)(=O)N(Cc2cccnc2)Cc2ccco2)ccc1-n1cnnn1,-15,7,-9,2,/,0
Cc1sc(NC(=O)c2ccco2)c(C(Nc2ccccn2)c2ccccc2)c1C (stereo unspecified),/,/,/,/,-114,/
COc1ccc(N(CC(=O)NCCSCc2ccc(Cl)cc2)S(C)(=O)=O)cc1Cl,/,1,-19,-1,121*,0
CCN1/C(=C/c2ccc3cc(C)ccc3[n+]2CC)Sc2cc(C)c(C)cc21,27,33*,50,/,29,0
CN(C)S(=O)(=O)c1cccc(NC(=O)CN2C(=O)C3C4C=CC(C4)C3C2=O)c1 (stereo unspecified),/,/,/,/,5,/
CCN1CCN(S(=O)(=O)c2ccc(Cl)c(C(=O)Nc3ccccc3N3CCCCC3)c2)CC1,-19,1,-5,5,7,0
O=C(COC(=O)c1cccc(S(=O)(=O)N2CCOCC2)c1)NCc1ccccc1,/,1,-1,/,68*,1
O=C([C@@H]1[C@@H](CO)[C@@H]2Cn3c(cccc3=O)[C@H]1N2Cc1cccc(Cl)c1)N1CCOCC1,/,-3,-2,98*,2[16.7 µM],0
NS(=O)(=O)c1ccc(NC(=O)c2ccc(S(=O)(=O)N3CCCCC3)cc2)cc1,/,1,-12,-3,-5,0
COc1ccc(OC)c(C(=O)CC2OC(=O)c3ccccc32)c1 (stereo unspecified),2,/,/,0,-11,/
CC1CCC(NC(=O)CN(C)S(=O)(=O)c2cnc[nH]2)CC1 (stereo unspecified),14,-4,16,/,-8,0
COCC(=O)N(C)C[C@H]1Oc2cc(C#C[C@H](C)O)ccc2S(=O)(=O)N([C@@H](C)CO)C[C@H]1C,6,-3,1,-5,0[16.7 µM],0
CC1=Nc2ccccc2N=C(N)C1c1ccccc1 (stereo unspecified),-10,0,9,/,-9,44*
COc1ccccc1Cc1c(-c2ccc(OC)c(OC)c2)nc2ccc(Br)cn12,-2,/,-4,4,5,0
Cc1ccc(-n2nnnc2SCn2nnc3ccccc3c2=O)c(C)c1,-31,/,/,2,75*,/
CC(=O)NC[C@@H]1[C@@H](c2ccc(C3=CCCC3)cc2)[C@@H](CO)N1C(=O)NC(C)C,2,/,-3,112*,/,/
O=[N+]([O-])c1ccccc1CN1CCN(Cc2ccccn2)CC1,2,3,20,/,-8,43*
CCN1C(=O)[C@H]2[C@@H](c3ccc(-c4ccc(OC)cc4)cc3)N3CCC[C@@]3(C(=O)OC)[C@H]2C1=O,7,/,1,0,-25,-1
SMILES,PGC1a acetyl inh,ERAP1 inh,Ecoli rRNA inh,Cneo AK release,Env fusion inh,FGF22 binding
CC[C@@]1(C(=O)OC)N[C@H](CN(C)C(=O)Nc2ccc(OC)cc2)[C@@H]2C(=O)N(Cc3ccccc3)C(=O)[C@@H]21,-11,/,5,0,70*,1
OC(COC(c1ccc(F)cc1)c1ccc(F)cc1)CN1CCCC(C(F)(F)F)C1 (stereo unspecified),-5,-4,-23*,0,30,0
CN1CCN(S(=O)(=O)c2cccs2)CC1,3,1,16,/,7,0
OCC[C@H]1C[C@H](O)[C@@H](O)[C@]2(Cc3ccccc3O2)O1,3,-2,5,8,/,0
CCC(=O)c1ccc(OCCn2cnc3ccccc32)cc1,4,-3,-34*,/,-13,0
COC(=O)COc1ccc(S(=O)(=O)Nc2ccc(C(N)=O)cc2)cc1,8,0,9,1,-10,/
CC(C)CN(C(=O)COC(=O)Cc1c[nH]c2ccccc12)C1CCS(=O)(=O)C1 (stereo unspecified),14,/,/,3,-38,/
CCCCC(Nc1ncnc2ccccc12)C(=O)O (stereo unspecified),16,/,/,1,-92,/
C[C@H]1CN([C@@H](C)CO)C(=O)c2cc(N(C)C)ccc2O[C@@H]1CN(C)C(=O)Nc1ccc(C(F)(F)F)cc1,-4,1,-21,0,/,0
O=C(COC(=O)c1cccnc1Cl)Nc1ccccc1OC(F)F,/,2,-3,/,-14,0
Cc1nc(SCC(=O)NCC2COc3ccccc3O2)c2c(C)c(C)sc2n1 (stereo unspecified),21,1,-1,4,2,1
Cc1cc2oc(C(=O)N3CCN(Cc4ccccc4)CC3)c(C)c2cc1C,/,-4,-46*,/,-8,0
C[C@@H]1CN([C@@H](C)CO)C(=O)Cc2cc(NC(=O)C3CCCCC3)ccc2O[C@H]1CN(C)S(=O)(=O)c1ccccc1,-1,1,12,5,63*,0
OC(CN1CCCC(C(F)(F)F)C1)c1ccccc1 (stereo unspecified),/,-1,10,5,10,0
CCOC(=O)C1(CC2CCCCO2)CCN(C(=O)Nc2ccc(C(=O)OC)cc2)CC1 (stereo unspecified),5,1,-19*,0,7,0
CC(C)n1c(=O)[nH][nH]c1=S,6,85*,28,-1,25,0
COc1ccc(-c2coc3c(C(=O)NCc4cccc(Cl)c4)cccc23)c(C)c1,/,5,14,10,?,0
CCOC(=O)COc1ccc(S(=O)(=O)NCc2ccncc2)cc1,3,/,/,3,/,/
CCC(=O)N1CCN(c2nc(-c3ccc(Cl)cc3)cs2)CC1,-44,/,/,-5,11,/
CC[C@@]1(C(=O)OC)N[C@H](CN(C)C(=O)Nc2ccc(C)cc2)[C@@H]2C(=O)N(Cc3ccccc3)C(=O)[C@@H]21,-4,0,4,-1,66*,/
Cc1noc(C)c1NC(=O)Nc1cccc2c1O[C@H](CN(C)C(=O)Nc1c(C)noc1C)[C@H](C)CN([C@@H](C)CO)C2=O,-1,1,1,-4,-8[16.7 µM],0
C[C@@H]1CN([C@H](C)CO)C(=O)c2cc(NC(=O)Nc3ccc(F)cc3)ccc2O[C@@H](C)CCCCO[C@H]1CN(C)C(=O)c1ccccc1,-13,0,-4,/,/,/
O=C(O)c1ccc(CNCc2ccc(F)cc2)cc1,-2,-4,18,/,2,0
CCOC(=O)c1cc(C#N)c(SCC(=O)O)[nH]c1=O,/,5,16,/,?,45*
COc1ccc(NC(=O)Nc2ccc3c(c2)C(=O)N([C@@H](C)CO)C[C@H](C)[C@H](CN(C)S(=O)(=O)c2ccc(C)cc2)O3)cc1,0,-1,3,3,78*[16.7 µM],0

# Screens: PubChem BioAssay, Broad Institute
